Laboratory results as given in ChEMBL document CHEMBL1127726, “Substituted 1,3-dipropylxanthines as irreversible antagonists of A1 adenosine receptors” (J Med Chem, 1994).
One block for each compound: values may come before it.

How the values were obtained:
[1] = molecular target: Adenosine receptor A1; assay: Specific binding of [3H]CPX to the A1-adenosine receptor
[2] = test system: Adenosine receptor A1 (Mesocricetus auratus); assay: Loss of specific binding of [3H]CPX to the A1-adenosine receptor of DDT1 MF-2 (DDT) cells at a concentration of 10 uM
[3] = molecular target: T1, Adenosine receptor A1 (Homo sapiens) (UniProt P30542); assay: Percent loss of [3H]CPX binding to A1 adenosine receptor of DDT1 MF-2 (DDT) cells 10 uM
T1 sequence (whole entry): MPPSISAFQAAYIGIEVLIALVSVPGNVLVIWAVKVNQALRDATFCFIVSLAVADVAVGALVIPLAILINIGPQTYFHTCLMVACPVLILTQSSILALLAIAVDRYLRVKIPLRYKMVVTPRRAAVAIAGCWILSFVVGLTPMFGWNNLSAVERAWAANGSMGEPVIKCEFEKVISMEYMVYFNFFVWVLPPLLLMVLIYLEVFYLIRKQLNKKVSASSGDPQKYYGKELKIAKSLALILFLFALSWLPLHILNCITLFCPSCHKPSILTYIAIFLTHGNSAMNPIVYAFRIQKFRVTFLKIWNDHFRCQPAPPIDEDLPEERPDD
How it was run: (§1)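 DDT1 MF-2 monolayers, 1 day preconfluent, were exposed to xanthine in HBSS for 2 h at 37 °C, then washed 5 times (3 min each) in ligand-free HBSS. Membranes in 50 mM Tris-HCl pH 7.4 with 5 mM MgCl2 were incubated 2 h at room temperature with 0.06–4 nM [3H]CPX; 10 μM N6-cyclopentyladenosine defined nonspecific binding. Triplicate; Scatchard Bmax versus control.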

[4] = molecular target: T2, Adenosine A2 receptor (Rattus norvegicus) (UniProt P29276+P30543); assay: Loss of [3H]NECA binding to A2 adenosine receptor at 50 uM; format: protein assay
How it was run: (§2)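 PC12 monolayers, 1 day preconfluent, were exposed to xanthine in HBSS for 2 h at 37 °C, then washed 7 times (3 min each) in ligand-free HBSS. Membranes in Tris-Mg pH 7.4 were bound 2 h at room temperature with 1–10 nM [3H]NECA plus adenosine deaminase; 10 μM NECA defined nonspecific binding. Triplicate; Scatchard Bmax compared with control.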

[5] = molecular target: T1, Adenosine receptor A1 (Homo sapiens); assay: Percentage loss of [3H]- CPX binding in cells pretreated with a xanthine derivative at 50 uM; how it was run: as §1
[6] = molecular target: T3, Adenosine A2 receptor (Rattus norvegicus, UniProt P29276+P30543); assay: Binding of [3H]NECA to A2 adenosine receptor (post-Xanthine); format: protein assay
[7] = molecular target: T3, Adenosine A2 receptor; assay: Inhibition of [3H]NECA binding to A2 adenosine receptor of PC12 cell membranes; conditions: pc-12
[8] = test system: Adenosine receptor A1 (Mesocricetus auratus); assay: Loss of specific binding of [3H]CPX to the A1-adenosine receptor of DDT1 MF-2 (DDT) cells at a concentration of 1 uM
[9] = molecular target: T2, Adenosine A2 receptor (Rattus norvegicus); assay: Inhibition of [3H]NECA binding to A2 adenosine receptor of PC12 cell membranes at 50 uM; conditions: PC-12; how it was run: as §2
[10] = molecular target: T1, Adenosine receptor A1 (Homo sapiens); assay: Loss of [3H]CPX binding to A1 adenosine receptor of DDT1 MF-2 (DDT) cells at 0.1 uM; how it was run: as §1
[11] = molecular target: T3, Adenosine A2 receptor; assay: Binding of [3H]NECA to A2 adenosine receptor of PC12 cell membranes; conditions: pc-12
How it was run: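 PC12 cell membranes (0.1–0.2 mg protein) were incubated 2 h at room temperature in 50 mM Tris-HCl pH 7.4 with 5 mM MgCl2, 1 nM [3H]NECA, adenosine deaminase 2 units/mL, and 7–10 xanthine concentrations. Nonspecific binding was set with 10 μM NECA. Bound ligand was separated by filtration and counted by scintillation. Run in triplicate; IC50 from Hill plots.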

[12] = test system: Adenosine receptor A1 (Mesocricetus auratus); assay: Loss of [3H]CPX binding to A1 adenosine receptor of DDT1 MF-2 (DDT) cells at 10 uM
[13] = molecular target: T1, Adenosine receptor A1 (Homo sapiens); assay: Loss of [3H]CPX binding to A1 adenosine receptor of DDT1 MF-2 (DDT) cells at 0.01 uM; how it was run: as §1
[14] = molecular target: T1, Adenosine receptor A1 (Homo sapiens); assay: Loss of [3H]CPX binding to A1 adenosine receptor of DDT1 MF-2 (DDT) cells at 0.05 uM; how it was run: as §1

Structure (SMILES): O=C(OCCCn1c(=O)c2[nH]c(C3CCCC3)nc2n(CCCOC(=O)c2ccc(S(=O)(=O)F)cc2)c1=O)c1ccc(S(=O)(=O)F)cc1
Kd [1]: 0.82 nM

Loss [2]: 17%
Structure (SMILES): CCCn1c(=O)c2nc(CNC(=O)CBr)[nH]c2n(CCC)c1=O

Structure (SMILES): CCCn1c(=O)c2nc(CNC(=O)c3cccc(S(=O)(=O)F)c3)[nH]c2n(CCC)c1=O
Loss [3]: 38%
Loss [4]: 0%
Loss [5]: 58%
Kd [6]: 40 nM
IC50 [7]: 45000 nM

Loss [2]: 0%
Structure (SMILES): CCCn1c(=O)c2nc(-c3ccc(Cl)c([N+](=O)[O-])c3)[nH]c2n(CCC)c1=O

Structure (SMILES): CCCn1c(=O)c2nc(C3CCCC3)[nH]c2n(CCCOC(=O)c2cccc(S(=O)(=O)F)c2)c1=O
Loss [8]: 11%

Structure (SMILES): CCCn1c(=O)c2[nH]c(NC(=O)c3cccc(S(=O)(=O)F)c3)nc2n(CCC)c1=O
Kd [1]: 0.79 nM

Structure (SMILES): CCCn1c(=O)c2nc(CNC(=O)c3ccc(S(=O)(=O)F)cc3)[nH]c2n(CCC)c1=O
Loss [9]: 0%
Kd [6]: 51 nM
Loss [10]: 25%
Loss [8]: 72%
Loss [2]: 85%
IC50 [11]: 49000 nM

Structure (SMILES): CCCn1c(=O)c2nc(C3CCC(OC(=O)c4ccc(S(=O)(=O)F)cc4)C3)[nH]c2n(CCC)c1=O (centres undefined)
Loss [8]: 16%

Structure (SMILES): CCCn1c(=O)c2nc(CCCNC(=O)c3cccc(S(=O)(=O)F)c3)[nH]c2n(CCC)c1=O
Loss [2]: 30%

Loss [8]: 0%
Structure (SMILES): CCCn1c(=O)c2nc(C3CCCC3)[nH]c2n(CC(C)OC(=O)CBr)c1=O (centres undefined)

Structure (SMILES): O=C(OCCCn1c(=O)c2nc(C3CCCC3)[nH]c2n(CCCOC(=O)c2ccc(S(=O)(=O)F)cc2)c1=O)c1ccc(S(=O)(=O)F)cc1
Loss [2]: 50%

Structure (SMILES): CCCn1c(=O)c2[nH]c(CCCNC(=O)c3cccc(S(=O)(=O)F)c3)nc2n(CCC)c1=O
Kd [1]: 0.86 nM

Structure (SMILES): CCCn1c(=O)n(CCCOC(=O)c2ccc(S(=O)(=O)F)cc2)c(=O)c2[nH]c(C3CCCC3)nc21
IC50 [7]: > 100000 nM

Loss [12]: 0%
Structure (SMILES): CCCn1c(=O)c2nc(CNC(=O)c3ccccc3)[nH]c2n(CCC)c1=O

Loss [2]: 28%
Structure (SMILES): CCCn1c(=O)c2nc(CCNC(=O)CBr)[nH]c2n(CCC)c1=O

Structure (SMILES): CCCn1c(=O)c2nc(CCCNC(=O)c3ccc(S(=O)(=O)F)cc3)[nH]c2n(CCC)c1=O
Loss [4]: 0%
Kd [6]: 43 nM
IC50 [7]: 26000 nM

Structure (SMILES): CCCn1c(=O)c2nc(NC(=O)c3ccc(S(=O)(=O)F)cc3)[nH]c2n(CCC)c1=O
Kd [1]: 1.1 nM
Loss [2]: 88%

Kd [1]: 1.1 nM
Structure (SMILES): CCCn1c(=O)c2[nH]c(C3CCCC3)nc2n(CC(C)OC(=O)CBr)c1=O (centres undefined)

Structure (SMILES): CCCn1c(=O)c2nc(CCNC(=O)c3ccc(S(=O)(=O)F)cc3)[nH]c2n(CCC)c1=O
Kd [1]: 0.74 nM
Loss [2]: 72%

Loss [2]: 7%
Structure (SMILES): CCCn1c(=O)c2nc(CCCCCNC(=O)CBr)[nH]c2n(CCC)c1=O

Loss [2]: 16%
Structure (SMILES): CCCn1c(=O)c2nc(CCCCCN3C(=O)C=CC3=O)[nH]c2n(CCC)c1=O

Structure (SMILES): CCCn1c(=O)c2nc(NC(=O)c3cccc(S(=O)(=O)F)c3)[nH]c2n(CCC)c1=O
Loss [2]: 54%

Structure (SMILES): CCCn1c(=O)c2nc(C3CCCC3)[nH]c2n(CCCOC(=O)c2ccc(S(=O)(=O)F)cc2)c1=O
Kd [6]: 53 nM
IC50 [7]: 9000 nM
Loss [13]: 60%
Loss [14]: 74%
